Source: ChEMBL document CHEMBL1123129, “Hypolipidemic activity of indan-1,3-dione derivatives in rodents” (J Med Chem, 1985)
Where “and” joins values, the source holds several entries; their conditions need not be identical. Equal values may be shown once.

What was measured:
[1] = tested on: Mus musculus; test: In Vivo effect for the hypolipidemic activity on Hepatic lipoprotein lipase in CF1 mice after 16 days administered orally at a dose of 10 mg/kg; format: functional; conditions: route oral
Procedure, shortened: (§1)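 CF1 male mice are dosed orally at 10–60 mg/kg per day for 16 days, with 1% CMC as the control vehicle. Liver is homogenized at 10% in 0.25 M sucrose + 0.001 M EDTA, pH 7.2. Enzymes are assayed by literature methods, with Lowry protein. Activity is given as % of control (X ± SD, N = 6), with p from Student's t test.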

[2] = tested on: Rattus norvegicus; test: Compound was evaluated for the hypolipidemic activity at 20 mg/kg per day orally for 14 days on neutral lipids content in rat feces.; format: functional; conditions: route oral
Procedure, shortened: (§2)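 Male Sprague–Dawley rats were dosed orally for 14 days. Liver, small intestine and a 24-h fecal collection were lipid-extracted. Extracts were assayed for cholesterol (modified Liebermann–Burchard), triglyceride (enzymatic kit), neutral lipids, phospholipids and protein. Values are % of 1% CMC vehicle control, mean ± SD, N = 6.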

[3] = tested on: Rattus norvegicus; test: Compound was evaluated for the hypolipidemic activity in Sprague-Dawley rats at a dose of 20 mg/kg orally for Serum triglyceride at 16th day; format: functional; conditions: route oral
Procedure, shortened: (§3)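 Sprague–Dawley male rats (~350 g) received 20 mg/kg per day orally, with 1% CMC as the vehicle control; N = 6. Tail-vein blood was taken between 8:00 and 9:30 a.m. on days 9 and 16 and spun for 3 min to obtain serum. Cholesterol was measured by a modified Liebermann–Burchard reaction and triglyceride by kit. Values are % control ± SD; significance by Student's t test.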

[4] = tested on: Mus musculus; test: In Vivo effect for the hypolipidemic activity on Acetyl-CoA carboxylase in CF1 mice after 16 days administered orally at a dose of 40 mg/kg; format: functional; conditions: route oral; procedure, shortened: as §1
[5] = tested on: Rattus norvegicus; test: Compound was evaluated for the hypolipidemic activity at 20 mg/kg per day orally for 14 days on protein content in rat feces.; format: functional; conditions: route oral; procedure, shortened: as §2
[6] = tested on: Mus musculus; test: Compound was evaluated for the hypolipidemic activity in CF1 male mice at a dose of 20 mg/kg orally for Serum cholesterol at 16th day; format: functional; conditions: route oral
Procedure, shortened: (§4)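 CF1 male mice received the agent orally in 1% CMC at 10–60 mg/kg per day. Tail-vein blood was taken on days 9 and 16. Serum cholesterol was measured by modified Liebermann–Burchard on duplicate 25-µL samples, and serum triglyceride on day 16 in duplicate 50-µL samples. Values are % of vehicle control, mean ± SD, N = 6; Student's t test.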

[7] = tested on: Rattus norvegicus; test: Compound was evaluated for the hypolipidemic activity at 20 mg/kg per day orally for 14 days on cholesterol content in rat liver; format: functional; conditions: route oral; procedure, shortened: as §2
[8] = target: Cholesterol 7-alpha-hydroxylase (Cytochrome P450 7A1) (Mus musculus, UniProt Q64505); test: In vitro percent Cholesterol 7-alpha-hydroxylase activity in mouse CF1 liver microsomes at 50 uM; design: species or system Microsome; conditions: read-out: Control
Procedure, shortened: (§5)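 Mouse liver enzymes assayed in vitro on 10% homogenates of CF1 male mouse liver, with test drug added at 50–200 μM. Each enzyme follows a published procedure. Protein is measured by Lowry. Activity is given as % of untreated control (X ± SD, N = 6).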

[9] = tested on: Rattus norvegicus; test: Compound was evaluated for the hypolipidemic activity at 20 mg/kg per day orally for 14 days on phospholipids content in rat lipoprotein chylomicron; format: functional; conditions: route oral
Procedure, shortened: (§6)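 Male Sprague–Dawley rats (~300 g) were dosed orally each day. Blood was drawn from the abdominal vein. Lipoprotein fractions (chylomicron, VLDL, LDL, HDL) were separated by the Hatch–Lees and Havel methods. Each fraction was assayed for cholesterol, triglyceride (enzymatic kit), neutral lipids, phospholipids and Lowry protein. Values are % of 1% CMC vehicle control, N = 6.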

[10] = tested on: Mus musculus; test: Compound was evaluated for the hypolipidemic activity in CF1 male mice at a dose of 40 mg/kg orally for Serum cholesterol at 9th day; format: functional; conditions: route oral; procedure, shortened: as §4
[11] = species: Mus musculus; test: In Vitro evaluation for the CF1 liver enzyme activity on Acetyl-CoA carboxylase at concentration 50 uM; format: functional
Procedure, shortened: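 Liver was taken from CF1 male mice and made into 10% homogenates, which were incubated with test compound at 50, 100 or 200 µM. Each enzyme was assayed by its literature method, and protein was measured by Lowry. N = 6. Activity is expressed as % of untreated control ± SD.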

[12] = species: Mus musculus; test: In Vitro evaluation for the CF1 liver enzyme activity on phosphatidate phosphohydrolase at concentration 100 uM; procedure, shortened: as §5
[13] = tested on: Rattus norvegicus; test: Compound was evaluated for the hypolipidemic activity at 20 mg/kg per day orally for 14 days on triglycerides content in rat feces.; format: functional; conditions: route oral; procedure, shortened: as §2
[14] = tested on: Rattus norvegicus; test: Compound was evaluated for the hypolipidemic activity at 20 mg/kg per day orally for 14 days on phospholipids content in rat feces.; format: functional; conditions: route oral; procedure, shortened: as §2
[15] = tested on: Rattus norvegicus; test: Compound was evaluated for the hypolipidemic activity in Sprague-Dawley rats at a dose of 20 mg/kg orally for Serum cholesterol at 9th day; format: functional; conditions: route oral; procedure, shortened: as §3
[16] = tested on: Rattus norvegicus; test: Compound was evaluated for the hypolipidemic activity at 20 mg/kg per day orally for 14 days on protein content in rat small intestine.; format: functional; conditions: route oral; procedure, shortened: as §2
[17] = tested on: Mus musculus; test: In Vivo effect for the hypolipidemic activity on Hepatic lipoprotein lipase in CF1 mice after 16 days administered orally at a dose of 60 mg/kg; format: functional; conditions: route oral; procedure, shortened: as §1
[18] = tested on: Rattus norvegicus; test: Compound was evaluated for the hypolipidemic activity at 20 mg/kg per day orally for 14 days on triglycerides content in rat HDL; format: functional; conditions: route oral; procedure, shortened: as §6
[19] = species: Mus musculus; test: In Vitro evaluation for the CF1 liver enzyme activity on phosphatidate phosphohydrolase at concentration 200 uM; procedure, shortened: as §5
[20] = tested on: Mus musculus; test: In Vivo effect for the hypolipidemic activity on Hepatic lipoprotein lipase in CF1 mice after 16 days administered orally at a dose of 40 mg/kg; format: functional; conditions: route oral; procedure, shortened: as §1

Sequence of Cholesterol 7-alpha-hydroxylase (Cytochrome P450 7A1) (Q64505 whole entry): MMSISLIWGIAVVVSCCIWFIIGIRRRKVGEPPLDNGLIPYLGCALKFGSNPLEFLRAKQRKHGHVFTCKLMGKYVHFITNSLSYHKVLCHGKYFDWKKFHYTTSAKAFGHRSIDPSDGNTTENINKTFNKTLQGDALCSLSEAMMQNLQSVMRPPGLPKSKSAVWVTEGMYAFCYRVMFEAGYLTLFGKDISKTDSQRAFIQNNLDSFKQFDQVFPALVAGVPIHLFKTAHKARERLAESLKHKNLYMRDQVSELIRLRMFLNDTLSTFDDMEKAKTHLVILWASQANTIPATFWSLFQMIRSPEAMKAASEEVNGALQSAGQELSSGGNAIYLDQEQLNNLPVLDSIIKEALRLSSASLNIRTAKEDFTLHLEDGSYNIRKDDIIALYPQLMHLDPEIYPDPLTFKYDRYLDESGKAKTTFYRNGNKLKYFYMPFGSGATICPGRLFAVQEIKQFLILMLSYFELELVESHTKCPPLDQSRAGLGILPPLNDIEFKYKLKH

Work on COc1ccc(C2C(=O)c3ccccc3C2=O)cc1 [ANISINDIONE] yielded a Control [1] of 83%, a Control [2] of 101% and a Control [3] of 59%. The Control [4] was 98%, the Control [5] was 99% and the Control [6] was 62%. For the same compound, the Control [7] was 69% and 84%, the activity at 50 µM [8] was 106% and the Control [9] was 135%. The Control [10] was 79%, the Control [11] was 118% and the Control [12] was 29%. The Control [13] was 118%, the Control [14] was 100% and the Control [15] was 74%. For the same compound, the Control [16] was 102%, the Control [17] was 89% and the Control [18] was 59%. For the same compound, the Control [19] was 11% and the Control [20] was 89%.
